Results on three molecules are retold here after ChEMBL document CHEMBL1125815, “2-Phenyl-3H-imidazo[4,5-b]pyridine-3-acetamides as non-benzodiazepine anticonvulsants and anxiolytics” (J Med Chem, 1991).

Data set [1] addresses GABA-A receptor; anion channel. The data set is described as follows: Displacement of [3H]flunitrazepam from GABA-A benzodiazepine receptor of rat cerebral cortex membrane. The format is tissue-based. The method, boiled down: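 Rat cerebral cortex P2+P3 membranes (fresh tissue, two freeze-thaw-wash cycles to remove endogenous GABA), 0.4 mg protein. Incubated with 1 nM [3H]flunitrazepam and six concentrations (1 × 10^-5 – 1 × 10^-10 M) for 30 min at 4 °C. Filtered on GF/b filters and counted. […] IC50 from log-logit regression, mean of replicates.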

The species named for data set [2] is Mus musculus. The data set is described as follows: Anticonvulsant activity against pentylenetetrazole-induced clonic seizures in mice. The format is functional. As to conditions: Mus musculus; read-out: ED50. Summed up: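 Female adult ICR mice, groups of eight, given test compound ip (100 mg/kg screen) in 0.5% aqueous methylcellulose or vehicle. Challenged 30 min later with pentyletetrazole 80 mg/kg sc and scored for clonic seizures.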

The species entered for data set [3] is Mus musculus. In words: Anxiolytic activity by light/dark exploratory behavioral test in mice. Format: functional. To be noted: for minimal effective dose: read-out: MED. The method, boiled down:
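Mice were dosed 30 min before testing, then placed individually in a two-compartment light/dark activity chamber and left undisturbed for 5 min. Time spent in each compartment was compared with vehicle-treated mice by Dunnett's t test. Minimal effective dose and sedative dose reported in mg/kg ip.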

For data set [4], the species on record is Mus musculus. In words: Potentiation of ethanol (EtOH) induced sleep time in mice. To be noted: read-out: MED. Format: functional. The method, boiled down: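 Compound given orally; the minimal effective dose (mg/kg po) for potentiating ethanol-induced sleep time in mice was reported.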
The species entered for data set [5] is Rattus norvegicus. In words: Ratio of IC50 values for [3H]-Ro- 15-1788 binding in absence and presence of added GABA (rat cerebral cortex). The format is functional. The method, boiled down:
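Rat cerebral cortex membranes. IC50 for displacement of [3H]Ro 15-1788 was measured without and with excess added GABA. The ratio of the two IC50 values served as the index of agonist efficacy.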

Data set [6] is filed under the species Mus musculus. The data set is described as follows: (§1) Neurotoxicity against mice in rotarod test. The format is toxicity, organism-based. To be noted: in vivo. Summed up:
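Groups of five randomly selected mice were dosed 30 min before being placed on a knurled 28-mm rod rotating at 6 rpm. Failure to stay on the rod for 1 min was scored as neurotoxic. ED50 (mg/kg ip) and confidence limits came from probit analysis.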

The species entered for data set [7] is Rattus norvegicus. The data set is described as follows: Anxiolytic activity by vogel punished drinking test in rats. To be noted: read-out: MED. Format: functional. Summed up: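 Modified Vogel conflict test. Rats were water-deprived for 48 h with food available. A drinkometer delivered a 0.65 mA shock after every 20th lick during a 3-min session starting at the first shock. Total shocks were compared with vehicle-treated rats by Dunnett's t test. Minimal effective dose reported in mg/kg ip.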

Data set [8] concerns Mus musculus. The data set is described as follows: Compound was tested for anticonvulsant activity against pentylenetetrazole-induced clonic seizures in mice at dose 80 mg/kg.
Data set [9] has as its system Mus musculus. The data set is described as follows: Anticonvulsant activity against picrotoxin-induced clonic seizures in mice at 3.2 mg/kg sc. The format is functional. To be noted: route subcutaneous.
Data set [10] is described as follows: as §1. The format is toxicity, organism-based. To be noted: mouse, in vivo. Summed up: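 Mice in groups of five, dosed ip 30 min before being placed on a knurled 28 mm rod rotating at 6 rpm. Failure to stay on for 1 min was scored as neurotoxic. ED50 and confidence limits were obtained by probit analysis.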
Data set [11] is filed under the species Mus musculus. In words: Compound was tested for anticonvulsant activity against maximal electroshock-induced […] seizures in mice at 50mA, 200 ms. The format is functional.
The test system of data set [12] is Mus musculus. The data set is described as follows: Compound was tested for anticonvulsant activity against bicuculline-induced clonic seizures in mice at 2.7 mg/kg sc. Format: functional. As to conditions: route subcutaneous.

Where only a bound is given, the exact number is not on record here.

For the molecule `Cc1ccc(-c2nc3ccc(Cl)nc3n2CC(=O)N(C)C)cc1`, in [1], the IC50 is 0.15 µM. The ED50 amounted to 2.7 mg/kg in the data set filed under Mus musculus [2] and 15.2 mg/kg in the data set filed under Mus musculus [6]. Besides, in the data set listed under Mus musculus [3], the Sedative dose was 5.62 mg/kg. Further, the minimal effective dose in the data set filed under Mus musculus [3] was determined as 0.1 mg/kg; in the data set listed under Mus musculus [4], 10 mg/kg; in the data set listed under Rattus norvegicus [7], 1 mg/kg. In the data set listed under Rattus norvegicus [5], the GABA shift was 3.06.

For `CN1C(=O)CN=C(c2ccccc2)c2cc(Cl)ccc21` [DIAZEPAM], the figures for the ED50 in the data set filed under Mus musculus [2], in the data set filed under Mus musculus [6] and with Mus musculus [8] were 0.9 mg/kg, 1.7 mg/kg and 0.2 mg/kg, respectively. The same molecule gave a Sedative dose in the data set listed under Mus musculus [3] of 10 mg/kg. Also, the results for the minimal effective dose in the data set listed under Mus musculus [3], in the data set listed under Mus musculus [4] and in the data set listed under Rattus norvegicus [7] were 1 mg/kg, 2.5 mg/kg and 1 mg/kg, respectively.

On to `NC(=O)Cn1c(-c2ccc(Cl)cc2)nc2cccnc21`, for which the IC50 in [1] amounted to 8 µM. Further, the ED50 turned out to be 4.1 mg/kg in the data set listed under Mus musculus [2], 211 mg/kg in the data set with Mus musculus [9], 329 mg/kg in the data set listed under Mus musculus [11] and 174 mg/kg in the data set with Mus musculus [12]. Besides, the TD50 in [10] was greater than 1000 mg/kg.
